The values below come from ChEMBL document CHEMBL3421564, “Synthesis and biological evaluation of indolyl-pyridinyl-propenones having either methuosis or microtubule disruption activity” (2015).

Active and inactive are the calls of the source. The calls are words filed in the database; no cut-off is given here.

Assay [1] has as its system U-251. Put plainly: Growth inhibition of human U251 cells at 10 uM after 24 hrs sulphorhodomine B colorimetric assay. The class given is functional, cell-based.
In assay [2] the test system is U-251. Briefly: Induction of methuosis in human U251 cells assessed as cytoplasmic vacuolization at 2.5 uM up to 48 hrs by phase contrast microscopy. The class given is functional, cell-based. The procedure, abridged:
(§1)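 Live U251 cells seeded at 10^5 per 35 mm dish; fresh medium with compound added after 1 day, DMSO vehicle control. Phase-contrast images taken at set intervals after drug addition (4 h to 48 h). Vacuolization, blebbing, rounding and detachment scored by eye.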

The target of assay [3] is T1, Tubulin (Homo sapiens) (UniProt P68371+Q9H4B7+P0DPH7+P68366+Q13509+Q71U36+P04350+Q3ZCM7+P07437+P68363+Q9BQE3+Q6PEY2+Q13885+Q9BVA1+Q9BUF5). Put plainly: Inhibition of tubulin polymerization in human U251 cells at 0.1 uM after 4 hrs by immunoblot analysis. Format: cell-based. The note with it: U-251. The procedure, abridged: (§2)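 Seeded at 1.4 × 10^6 cells per 10 cm dish and treated one day later for 4 h, DMSO control. Cells scraped into 37 °C lysis buffer (100 mM PIPES pH 6.9, 5 mM MgCl2, 1 mM EGTA, 30% glycerol, detergents, 2 mM GTP, protease inhibitors) and spun at 100000g for 1 h at 37 °C. Pellet (polymer) and supernatant tubulin measured by anti-α-tubulin immunoblot with chemiluminescence. Polymer fraction expressed as % of DMSO control; mean ± S.D. of three experiments, two-tailed t test.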

For assay [4], the system named is U-251. Briefly: Induction of methuosis in human U251 cells assessed as cytoplasmic vacuolization at 2.5 uM within 4 hrs by phase contrast microscopy. Format: functional, cell-based. Put shortly:
as §1

Assay [5] addresses T1, Tubulin (Homo sapiens). Put plainly: Inhibition of tubulin polymerization in human U251 cells at 3 uM after 4 hrs by immunoblot analysis. The settings on record: U-251. The class given is cell-based. The procedure, abridged:
as §2
A general note: A western blot detects proteins with antibodies after separation by electrophoresis.

The test system of assay [6] is U-251. Put plainly: Induction of methuosis in human U251 cells assessed as small cytoplasmic vacuolization and extensive blebbing of the plasma membrane at 2.5 uM after 4 hrs by phase contrast microscopy.

In the case of `CCCCOc1ccc2[nH]c(C)c(/C=C/C(=O)c3ccncc3)c2c1`, the “growth inhibition (GI)” value with U-251 [1] was “inactive”. Further, in the assay with U-251 [2], the result was Active.

`COc1ccc2[nH]c(C)c(/C=C/C(=O)c3ccncc3)c2c1`: at Tubulin (Homo sapiens) [3], the inhibition entry is “inactive”.

For the molecule `Cc1[nH]c2ccc(N)cc2c1/C=C/C(=O)c1ccncc1`, the “growth inhibition (GI)” value in the assay on U-251 [1] was “inactive”. The result with U-251 [4] was inactive.

Turning to `CCCOc1ccc2[nH]c(C)c(/C=C/C(=O)c3ccncc3)c2c1`, the inhibition entry at Tubulin (Homo sapiens) [3] is “inactive”.

`CCOC(=O)c1[nH]c2ccc(OC)cc2c1/C=C/C(=O)c1ccncc1`: on Tubulin (Homo sapiens) [5], the inhibition result was “Active”. The inhibition result on Tubulin (Homo sapiens) [3] was “inactive”.

With `COc1ccc2[nH]c(C(F)(F)F)c(/C=C/C(=O)c3ccncc3)c2c1`, on Tubulin (Homo sapiens) [5], the inhibition result is “Active”. For the same molecule, at Tubulin (Homo sapiens) [3], the inhibition entry was “inactive”.

Take `NCc1ccc2[nH]cc(/C=C/C(=O)c3ccncc3)c2c1`: the “growth inhibition (GI)” value with U-251 [1] is “inactive”. The result with U-251 [2] was inactive.

For `COc1ccc2[nH]c(C(=O)O)c(/C=C/C(=O)c3ccncc3)c2c1`, in the assay with U-251 [1], the “growth inhibition (GI)” value was “inactive”. The result in the assay with U-251 [6] was Active.

In the case of `CCCOC(=O)c1[nH]c2ccc(OC)cc2c1/C=C/C(=O)c1ccncc1`, the inhibition result at Tubulin (Homo sapiens) [5] is “Active”. On Tubulin (Homo sapiens) [3], the inhibition entry was “inactive”.
